Only a selection was taken, and hits are over-represented in it overall.
CHOP inh = blocks CHOP induction under ER stress. AID 2732. CHO-K1 CHOP-promoter luciferase, tunicamycin-induced, 15-18 h. hit rate 3.8% among 220,000. inhibition, % at 10 µM;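 active means compounds that reduced the stress-induced luciferase reporter signal by more than about 70% of percent inhibition, limit read from the data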;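 further: 0% = tunicamycin plus vehicle and 100% = wells without tunicamycin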
PvdQ inh = blocks Pseudomonas aeruginosa PvdQ acylase activity; purified PvdQ acylase, fluorescence plate reader; inhibition, % at 10 µM; hit rate 0.063% among 340,000; AID 488965; in the data active means inhibition above about 30%, passing the limit was not always enough;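 further: 0% = vehicle neutral wells and 100% = reference inhibitor wells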
UPR CHOP act = apoptotic UPR (CHOP) activation; CHO-CHOP luciferase reporter, luminescence; percent of tunicamycin response over DMSO baseline; activation, % at 10 µM; hit rate 0.34% among 330,000;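 active means at 10 µM dose, activation of 40% or more, normalized to positive control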;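 further: 100% = tunicamycin at 10 µg/mL and 0% = DMSO alone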
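Evaluation: % reporter activation, DMSO baseline versus tunicamycin full activation; System: CHO-CHOP luciferase reporter cell line; Input: 500 cells/well; Incubation: 6 h compound treatment, 37 °C; Measured by: Steady-Glo luciferase luminescence; Dosing: one dose, 10 µM in 0.5% DMSO; Buffer or medium: F12 medium, 10% FBS; Benchmarks: positive tunicamycin 10 µg/mL, negative DMSO alone.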
XBP1 UPR activ = adaptive UPR (XBP1) activation | CHO-XBP1 luciferase reporter, IRE1-XBP1 UPR activation, luminescence; percent of tunicamycin response, DMSO as zero | activation, % at 20 µM | hit rate 0.33% among 330,000 | AID 463104;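 active means versus positive control, 20 µM dose yields 30% or more activation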;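 further: 100% = tunicamycin at 10 µg/mL and 0% = DMSO only wells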
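Material: CHO cell line with stable XBP1 luciferase reporter; schedule: 16-18 h cell attachment at 37 °C, then 6 h compound exposure; signal: glow luminescence from Steady-Glo reagent; medium: serum-containing F12 medium, 10% FBS; benchmarks: tunicamycin 10 µg/mL and vehicle-only wells; read-out: percent activation relative to tunicamycin reference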
CHOP confirm = confirmation of CHOP induction inhibitors. CHO-CHOP promoter luciferase reporter, tunicamycin-induced, luminescence. inhibition, % at 10 µM. hit rate 45% among 2,100. AID 504437. shares compounds with CHOP inh;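 active means mean of three repeat readings of reporter signal inhibition above a set limit, cut at about 70% in these data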;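 further: 0% = tunicamycin plus vehicle and 100% = wells lacking tunicamycin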
Active calls of the source: *; / = no result given.

SMILES	CHOP inh	PvdQ inh	UPR CHOP act	XBP1 UPR activ	CHOP confirm
O=C1NC(=O)N(c2cccc(Cl)c2)C(=O)/C1=C\c1ccc(Sc2nc3ccccc3[nH]2)o1	4	-9	3	-6	/
C=CCn1c(O)c(C(CC)=Nc2ccc(N(CC)CC)cc2)c(=O)[nH]c1=O	103*	-15	3	-1	96*
CC(C)CCP(=O)(O)c1ccccc1	7	-11	2	2	/
CC(C)n1c(O)c(C2c3cc(Cl)ccc3Oc3[nH]c(=O)n(C(C)C)c(=O)c32)c(=O)[nH]c1=O (centres undefined)	107*	-2	/	/	62
C=CCN1C(=O)NC(=O)/C(=C\c2ccc(-c3ccccc3[N+](=O)[O-])o2)C1=O	105*	3	0	0	-36
C=C(C=O)CC1CC(O)[C@]2(C)OC3CC4OC5C[C@]6(C)O[C@]7(C)CCC8OC9C[C@]%10(C)OC%11C(C)=CC(=O)OC%11CC%10OC9C[C@@H](C)C8OC7CC6O[C@]5(C)CC5OC5C4OC3CC2O1 (some centres undefined)	105*	-10	-9	-8	127*
O=c1[nH]c(=O)n(C2CCCCC2)c(O)c1/C=C/C=Nc1ccccc1	100*	-13	1	2	36
CCOC(=O)C(O)(c1ccc(NC(=S)NC(=O)c2ccc(Cl)cc2Cl)cc1)C(F)(F)F (centres undefined)	53	2	1	0	/
Cc1cccc(N2C(=O)NC(=O)/C(=C\c3cnc(-c4ccccc4)nc3)C2=O)c1	-8	-9	1	0	/
CCCN(CCC)CCc1c[nH]c2ccc(C(N)=O)cc12	-8	/	/	/	/
COc1ccccc1/C=C1\C(=O)NC(=S)N(c2ccccc2)C1=O	/	-20	1	-6	/
CC(C)[C@H]1C(=O)O[C@H](C(C)C)C(=O)N(C)[C@@H](C(C)C)C(=O)O[C@H](C(C)C)C(=O)N(C)[C@@H](C(C)C)C(=O)O[C@H](C(C)C)C(=O)N1C	93*	-2	23	5	/
O=c1c2ccccc2nc(-c2cccs2)n1-c1ccccc1	51	-8	-3	-1	/
O=C1NC(=S)NC(=O)C1=Cc1cccn1-c1ccc(O)cc1	107*	6	/	/	-267
NC(N)=N/N=C/c1cn(-c2ccccc2)nc1-c1cccs1	106*	5	9	16	98*
O=C(COC(=O)c1ccc(O)cc1)Nc1ccc(Cl)cc1C(=O)c1ccccc1	102*	-15	-2	0	41
Nc1cc(Cl)c2nonc2c1[N+](=O)[O-]	108*	-15	/	/	121*
CN(C)c1ccc(/C=C2/C(=O)NC(=O)N(Cc3ccco3)C2=O)cc1	-15	-7	0	-1	/
O=P1(c2ccccc2)Nc2ccccc2N1c1ccccc1 (centres undefined)	/	-2	/	/	/
CCN1C(=O)/C(=C/c2ccc(N(CC)CC)cc2OC)C(=O)NC1=S	100*	-10	3	2	-15
O=c1[nH]c(O)c(C=Nc2ccccc2Sc2ccccc2)c(=O)[nH]1	100*	-13	0	2	-34
CCCCCCCSc1cc(OC)c(CCNC)cc1OC	100*	-17	-2	6	3
C=CP(=O)(O)c1ccccc1	-8	7	1	-1	/
COC(=O)C(O)(c1ccc(NC(=S)NC(=O)c2ccc(Cl)cc2Cl)c(C)c1)C(F)(F)F (centres undefined)	98*	5	0	0	106*
COc1cccc(CCNCc2c(F)cccc2F)c1	6	-1	0	-1	/
SMILES	CHOP inh	PvdQ inh	UPR CHOP act	XBP1 UPR activ	CHOP confirm
CCOC(=O)C1=C(N)Oc2cc(C)oc(=O)c2C12C(=O)N1c3c(cccc32)C(C)=CC1(C)C (centres undefined)	14	-7	-1	1	/
CN1CCN(/N=C/c2c(O)n(CCC3=CCCCC3)c(=S)[nH]c2=O)CC1	8	-13	2	-1	/
CCOC(=O)c1c(/N=C/c2c(O)n(-c3cccc(C)c3)c(=O)[nH]c2=O)sc2c1CCCC2	98*	2	4	2	88*
CC1=CC2/C=C(\C)CCC(O)C(O)/C=C/C(=O)C23C(=O)NC(CC(C)C)C3C1C (centres undefined)	105*	-8	-10	-9	125*
CCOC(=O)c1sc(N=Nc2c(O)[nH]c(=O)[nH]c2=O)c(C(=O)OCC)c1C	105*	/	3	14	106*
CCOC(=O)c1sc(/N=C/c2c(O)n(-c3ccccc3)c(=O)[nH]c2=O)c(C#N)c1C	27	10	0	2	/
O=C(COc1ccccc1)Nc1ccc(Cl)cc1C(=O)c1ccccc1	96*	4	1	-5	5
O=[N+]([O-])c1c(Cl)c(Cl)c(Cl)c(Cl)c1Cl	/	-12	/	/	/
CC(=O)OC[C@]12CCC(C)=C[C@H]1O[C@@H]1[C@H](O)[C@@H](OC(C)=O)[C@@]2(C)[C@]12CO2	104*	-7	-6	-6	123*
CCCCCCOC(=O)c1ccccc1N	97*	-6	7	4	103*
O=C1NC(=O)N(Cc2ccco2)C(=O)/C1=C/c1ccc(-c2cccc([N+](=O)[O-])c2)o1	98*	4	29	12	-104
CC(=O)c1cn(Cc2ccccc2C#N)c2ccccc12	52	-10	1	-1	/
CCn1c(O)c(C=Nc2ccc(N3CCOCC3)cc2)c(=O)n(CC)c1=S	8	-19	1	1	/
CCCCn1c(=O)c(C(=O)Nc2cnccn2)c(O)c2ccccc21	99*	-6	13	3	93*
OC(c1ccccc1)(c1ccccc1)C1CCNCC1	108*	-9	2	-4	18
CCCCCn1c(N)c(C(=O)NCCN2CCOCC2)c2nc3ccccc3nc21	46	-30	-1	4	/
CCOc1ccc(N=Cc2c(O)n(C(C)(C)C)c(=O)[nH]c2=O)cc1	99*	-14	-1	1	127*
C[C@H](Cc1ccc2c(c1)OC(C(=O)O)(C(=O)O)O2)NC[C@H](O)c1cccc(Cl)c1	-11	/	/	/	/
O=c1c2ccccc2nc(/C=C/c2ccc(O)cc2)n1-c1cccc(O)c1	71*	1	0	0	/
CCCC[N+]1(C)C2CC(OC(=O)[C@H](CO)c3ccccc3)CC1C1OC12 (some centres undefined)	-15	/	/	/	/
CCCCCn1c(=O)c(C(=O)Nc2nc3ccccc3[nH]2)c(O)c2ccccc21	98*	-2	16	16	109*
CC(C)Oc1ccc(CC2(CCc3ccncc3)C(=O)NC(=O)NC2=O)cc1	9	-10	1	-1	/
COCCCn1c(N)c(C(=O)NCCC(C)C)c2nc3ccccc3nc21	99*	-14	-2	3	99*
CCOC(=O)c1c(NC(=O)c2c(N)n(CCCOC)c3nc4ccccc4nc23)sc2c1CCCC2	27	-1	1	-3	/
CCCCn1c(=O)c(C(=O)Nc2ccccc2C)c(O)c2ccccc21	/	-13	1	-2	/
CCOC(=O)C1=C(N)OC2=C(C(=O)CCC2)C12C(=O)N1c3c(ccc(C)c32)C(C)=CC1(C)C (centres undefined)	26	-13	1	0	/

Source: PubChem BioAssay
